Values after ≈ are worked out from the molar mass of the structure shown.
Tests used:
KB [1] = assay: Cytotoxicity against human KB cells at 20 ug/mL; type: functional
[2] = Cytotoxicity against human BC1 cells at 20 ug/mL; type: functional
Vero [3] = assay: Cytotoxicity against african green monkey Vero cells at 20 ug/mL; type: functional; details: Chlorocebus sabaeus
Plasmodium falciparum = assay: Antimalarial activity against Plasmodium falciparum K1 by [3H]hypoxanthine uptake; type: functional, organism-based
Summary of the method: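 P. falciparum K1 (multidrug-resistant) asexual erythrocytic stages were kept in continuous in vitro culture. Activity was measured by a microculture radioisotope method. EC50 is the concentration giving 50% reduction in parasite growth, read as in vitro [3H]hypoxanthine uptake.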

KB [4] = assay: Cytotoxicity against human KB cells; type: functional, cell-based
Vero [5] = assay: Cytotoxicity against african green monkey Vero cells; type: functional, cell-based, Chlorocebus sabaeus
[6] = Cytotoxicity against human BC1 cells; type: functional, cell-based

| Compound | inhibition at 20 µg/mL (KB [1]) [%] | inhibition at 20 µg/mL [2] [%] | inhibition at 20 µg/mL (Vero [3]) [%] | EC50 (Plasmodium falciparum) [ng/mL] | EC50 (KB [4]) [ng/mL] | EC50 (Vero [5]) [ng/mL] | EC50 [6] [ng/mL] |
| --- | --- | --- | --- | --- | --- | --- | --- |
| C[C@@H]1CC[C@H]2[C@@H](C)C(=O)O[C@@H]3O[C@@]4(C)CC[C@@H]1[C@]32OO4 [ARTEMISININ] | < 50 | < 50 | < 50 | – | – | – | – |
| CC1=C[C@H]2O[C@@H]3C[C@H]4OC(=O)/C=C\C=C\[C@H]([C@@H](C)O)OCC[C@@H](C)[C@H](O)C(=O)OC[C@@]2(CC1)[C@]4(C)[C@]31CO1 [RORIDIN A] | – | – | – | 0.31 (≈ 0.582 nM) | 1 (≈ 1.88 nM) | 1.7 (≈ 3.19 nM) | 5 (≈ 9.39 nM) |
| CC(=O)O[C@H](C)[C@H]1/C=C/C=C\C(=O)O[C@@H]2C[C@H]3O[C@@H]4C=C(C)CC[C@]4(COC(=O)/C=C(\C)CCO1)[C@]2(C)[C@]31CO1 [RORIDIN E ACETATE] | – | – | – | 0.06 | 14 | 4.1 | 15 |
| CC1=C[C@H]2O[C@@H]3C[C@H]4OC(=O)/C=C\C=C\[C@H]([C@@H](C)O)OCC/C(C)=C/C(=O)OC[C@@]2(CC1)[C@]4(C)[C@]31CO1 [RORIDIN E] | – | – | – | 0.15 (≈ 0.291 nM) | 0.5 (≈ 0.972 nM) | 0.4 (≈ 0.777 nM) | 0.7 (≈ 1.36 nM) |
| CC1=C[C@H]2O[C@@H]3C[C@H]4OC(=O)/C=C\C=C\C(=O)OCC[C@@H](C)[C@H](O)C(=O)OC[C@@]2(CC1)[C@]4(C)[C@]31CO1 [VERRUCARIN A] | – | – | – | 0.9 (≈ 1.79 nM) | 1.2 (≈ 2.39 nM) | 1.1 (≈ 2.19 nM) | 4.2 (≈ 8.36 nM) |
| CC1=C[C@H]2O[C@@H]3C[C@H]4OC(=O)/C=C\C=C\C(=O)OCC/C(C)=C/C(=O)OC[C@@]2(CC1)[C@]4(C)[C@]31CO1 [VERRUCARIN J] | – | – | – | 0.2 (≈ 0.413 nM) | 3.9 (≈ 8.05 nM) | 1.2 (≈ 2.48 nM) | 14 (≈ 28.9 nM) |

— ChEMBL document CHEMBL1158025, “Antimalarial activity of macrocyclic trichothecenes isolated from the fungus Myrothecium verrucaria” (J Nat Prod, 1999)
